# Screening results from PubChem.
# A selection: hits, their analogues and other compounds. The true share with any hit is near 1.8%.
# SIAE inh: human SIAE inhibition, primary screen; inhibition, % at 9.66 µM; 0.69% of 370,000 active; SIAE FP-Rh probe binding, fluorescence polarization; Q9HAT2;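 active = inhibition above a cutoff: mean of compounds within the control limits plus 3 SD of those, cut at about 17% in these data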
# Target sequence (Q9HAT2 whole entry, looked up): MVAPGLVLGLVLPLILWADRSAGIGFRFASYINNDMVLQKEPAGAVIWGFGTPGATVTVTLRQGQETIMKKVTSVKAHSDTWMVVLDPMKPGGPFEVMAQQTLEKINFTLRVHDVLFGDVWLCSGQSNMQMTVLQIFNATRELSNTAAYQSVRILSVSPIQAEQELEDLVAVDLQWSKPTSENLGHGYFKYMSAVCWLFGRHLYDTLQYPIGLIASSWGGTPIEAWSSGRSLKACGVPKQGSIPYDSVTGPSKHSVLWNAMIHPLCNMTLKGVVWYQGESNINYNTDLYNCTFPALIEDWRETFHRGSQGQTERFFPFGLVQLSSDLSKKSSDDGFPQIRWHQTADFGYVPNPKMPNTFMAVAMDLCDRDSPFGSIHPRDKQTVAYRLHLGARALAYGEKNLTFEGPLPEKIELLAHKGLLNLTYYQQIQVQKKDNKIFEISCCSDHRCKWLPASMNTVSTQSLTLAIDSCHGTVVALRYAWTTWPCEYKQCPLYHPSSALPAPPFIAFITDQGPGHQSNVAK
# ABHD4 inh: inhibits mouse alpha/beta hydrolase domain 4. purified mABHD4, FP-Rh probe fluorescence polarization. 0.54% of 370,000 active. inhibition, % at 8.92 µM. Q8VD66. AID 720543;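 active = inhibition exceeding the mean over every tested compound plus 3 SD, cut at about 30% in these data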
#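 Assay system: mouse ABHD4 enzyme, wild type / Also added: fluorescent activity-based probe FP-Rh / Doses: single nominal dose of 8.92 µM, 0.89% DMSO final / Timing: 45 min compound pre-incubation plus 60 min probe step, 25 °C / Signal: FP readout, ex 525 nm / em 598 nm / Control set: S159A mutant/DMSO as 100%, compound-well median as 0%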
# TCR-CD3 inh: inhibitors of human TCR-CD3 interaction; TAMRA-labeled TCR probe fluorescence, biochemical; inhibition, % at 9.4 µM; 0.37% of 360,000 active;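 also: recombinant mutant TCR 2C K166C tagged with TAMRA read by polarization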
# HTRA1 inhibitor: inhibitors of human serine peptidase HTRA1; Q92743; recombinant HTRA1, FP-rhodamine activity-based probe, fluorescence polarization; inhibition, % at 5.96 µM; 0.5% of 340,000 active; AID 504803; in the data active = inhibition above about 36%
# Fam108B counter: Fam108B inhibition, counter-screen for RBBP9 inhibitors; inhibition, % at 9.51 µM; 0.33% of 300,000 active; recombinant Fam108B, FP-Rh probe fluorescence polarization; AID 1947;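 active = inhibition above the screen mean inhibition plus 3 SD, computed separately per campaign, cut at about 18% in these data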;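 also: inhibitors lower polarization as less probe binds the enzyme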
# PME-1 primary: PME-1 (human) inhibition. AID 2130. 0.53% of 320,000 active. inhibition, % at 5.9 µM. Q9Y570. recombinant PME-1, FP-Rh probe fluorescence polarization;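 active = inhibition above the campaign mean of all compounds plus 3 SD, cut at about 26% in these data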;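 also: competitive labeling of PME-1 active site by serine hydrolase directed probe; inhibitors block probe labeling so polarization falls and inhibition rises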
# BSA TAMRA ctr: interferes with TAMRA-BSA probe, flagging TCR-CD3 hits. TAMRA-labeled BSA probe fluorescence counterscreen. shares compounds with TCR-CD3 inh. inhibition, % at 9.4 µM. 10% of 1,200 active; in the data active = inhibition above about 23%
# TCR-CD3 conf: TCR-CD3 interaction inhibition, confirmation; 48% of 1,200 active; AID 652036; shares compounds with TCR-CD3 inh; TAMRA-labeled TCR probe fluorescence binding assay; inhibition, % at 9.4 µM
# Hits are given with their value; – = inactive; · = not tested or not shown. Rule as the data show it, unless noted: active = inhibition above about 19%; inactive = the rest.
SMILES,SIAE inh,ABHD4 inh,TCR-CD3 inh,HTRA1 inhibitor,Fam108B counter,PME-1 primary,BSA TAMRA ctr,TCR-CD3 conf
O=C(CSc1nnc2ccccn12)NC(=O)c1cccc([N+](=O)[O-])c1,–,–,–,–,·,·,·,·
O=C(CCC(=O)c1cccs1)NNC(=O)c1ccccc1O,–,–,48.4,–,–,–,–,28.3
CCC1=NN(C(=O)c2cccc([N+](=O)[O-])c2)C(O)(c2ccc(C)cc2)C1 (configuration not stated),–,–,30.3,–,–,–,–,28.3
O=C(O)c1ccc(-n2cccc2/C=N\NC(=O)c2cc3cc(Br)ccc3o2)cc1,–,–,28.7,–,–,–,–,37.4
COc1cc2c3c(c1)C(C)=CC(C)(C)N3C(=O)C2=O,–,–,–,–,–,–,·,·
CCOc1ccc(NC(=O)Cn2nnc(C(=O)NCc3ccc4c(c3)OCO4)c2N)cc1,–,–,–,–,–,–,·,·
CCN(CC)CCC(c1cc(OC)c(OC)c(OC)c1)c1c(OC)cc(OC)c2ccc(=O)oc12 (configuration not stated),–,–,95.5,–,–,–,–,–
Cc1cc(O)c(Sc2ncn[nH]2)cc1NS(=O)(=O)c1ccc(Cl)cc1,–,–,–,–,·,–,·,·
CCCCc1nnc(NC(=O)Cn2cnc3ccccc3c2=O)s1,–,–,–,–,–,–,·,·
COc1ccccc1C(=O)NNC(=O)c1ccc(C)cc1,–,–,–,–,–,–,·,·
N#CC1=C(N)C(C#N)(C#N)C(c2ccc[nH]2)C2CCCC=C12 (configuration not stated),–,–,21.1,–,–,–,–,–
C[C@H]1[C@@H](NC(=O)C(c2ccccc2)c2ccccc2)CC[C@@]23CCCN2C(=O)CCC[C@@H]13,–,–,·,·,·,·,·,·
O=C(CCCc1nc(-c2ccccc2)no1)NC1CCCCC1,–,–,–,–,–,–,·,·
COc1ccc(CN(C2CCCC2)S(=O)(=O)c2ccc(-n3cnnn3)cc2)cc1OC,–,–,82.3,–,–,–,–,–
CCOC(=O)[C@]12CCCCC/C=C\1N(Cc1ccc(OC)cc1)C(=O)[C@H]2CC(=O)NCc1cccc(C(F)(F)F)c1,–,–,·,·,·,·,·,·
COc1cc2c(cc1OC)CN(C(=O)CCNC(=O)c1ccccc1Cl)CC2,–,–,–,–,·,·,·,·
COc1ccccc1/C=N/N1C(=O)c2cccc3cccc(c23)C1=O,–,–,31.8,–,–,–,32.6,19.1
O=C(NNC(=O)c1ccccc1O)c1ccc(Br)cc1,–,–,22.7,–,–,–,–,20.9
C[C@H](c1ccccc1)N1C[C@H](COCc2ccccc2)Oc2cc(N3CC[C@@H](N(C)C)C3)ccc2S1(=O)=O,–,–,–,·,·,·,·,·
O=C(COCc1ccccc1)N1CC[C@H]2[C@H](CCCN2Cc2ccc(F)cc2)C1,–,–,·,·,·,·,·,·
Cc1cc(Br)cn2c(Cc3ccsc3)c(-c3ccccc3)nc12,–,–,–,·,·,·,·,·
CCOC(=O)c1c(C)nc2sc(C(=O)Nc3ccc(C(C)=O)cc3)c(N)c2c1-c1ccc(OC)cc1,–,–,24.5,–,–,–,–,–
CCOC(=O)/C(=N\Nc1ccccc1)S(=O)(=O)c1ccccc1,–,–,–,–,–,–,·,·
Cc1nc(S/C(=C/c2ccc(OCc3ccc(C(=O)O)cc3)cc2)C(=O)O)n[nH]1,–,–,22.4,–,–,–,–,31.6
Cc1ccc(NC(=O)COC(=O)c2csc3c2CCC(C)C3)cc1S(=O)(=O)N1CCCCC1 (configuration not stated),–,–,18.9,–,–,–,–,–
SMILES,SIAE inh,ABHD4 inh,TCR-CD3 inh,HTRA1 inhibitor,Fam108B counter,PME-1 primary,BSA TAMRA ctr,TCR-CD3 conf
COc1ccccc1C(=O)NCCC(=O)NNC(=O)c1ccccc1O,–,–,45.0,–,–,–,–,30.3
CC1=NN(C(=O)c2ccccc2F)C(O)(c2ccc(Cl)cc2)C1 (configuration not stated),–,–,22.5,–,–,–,–,–
COc1ccc(-c2cccc3[nH]c4c(c23)CCN2C(=O)[C@H]3[C@H](C)ON(C)[C@H]3C[C@@H]42)cc1,–,–,–,·,·,·,·,·
C=CCn1c(C)cc(-c2csc(NC(=O)CCc3nc4ccccc4c(=O)[nH]3)n2)c1C,–,–,24.6,–,–,–,–,–
NC(=O)c1ccc(NC(=O)COC(=O)c2c3c(nc4ccccc24)/C(=C\c2cccs2)CCC3)cc1,–,–,19.7,–,–,–,–,–
COc1ccccc1C(=O)NNC(=O)c1ccc(NC(=O)CC(C)C)cc1,–,–,30.6,–,–,–,–,31.9
O=C(Nc1ccc2oc(-c3cccnc3)nc2c1)c1ccc2c(c1)OCCO2,–,–,27.1,–,–,–,–,–
CCC[C@H]1[C@@H](OC(=O)NCc2ccc(C(F)(F)F)cc2)CC[C@@]23CCCN2C(=O)CCC[C@@H]13,–,–,·,·,·,·,·,·
CSc1ccccc1C(=O)NC1CCCN(c2ccc(C(F)(F)F)cn2)C1 (configuration not stated),–,–,–,–,–,–,·,·
COCCN(C(=O)CC1C(=O)NCCN1Cc1ccc(-c2ccccc2)cc1)C(C)C (configuration not stated),–,–,24.2,–,–,–,–,–
COc1ccccc1NC(=O)COC(=O)c1cc2ccccc2cc1O,–,–,–,–,·,–,·,·
O=C1NNC(=O)C1c1ccccc1,–,–,34.8,–,–,–,–,–
CNNCc1ccc(C(=O)NC(C)C)cc1,–,–,–,–,–,–,·,·
CC(C(=O)N1CCCCC1)n1sc2ccccc2c1=O (configuration not stated),–,–,31.4,–,–,–,–,–
COC(=O)CC1OCC=C2CN3CCC45C6=CC(=O)C(=O)C([N+](=O)[O-])=C6NC4C1C2CC35 (configuration not stated),–,–,–,·,·,·,·,·
O=C(CSc1nnc2ccccn12)NNC(=O)c1cccc([N+](=O)[O-])c1,–,–,79.7,–,·,–,–,–
O=C(CCNC(=O)c1ccc(Br)cc1)NNC(=O)c1ccccc1O,–,–,22.5,–,–,–,–,20.4
Cc1ccc(SCc2cc(=O)[nH]c(N3CCOCC3)n2)cc1,–,–,19.4,–,–,–,–,–
Brc1ccc(-c2nn3c(-c4ccccn4)nnc3s2)o1,–,–,30.1,–,–,–,–,–
C=CCSc1nnc(NC(=O)CCNC(=O)c2ccccc2Cl)s1,–,–,–,–,·,·,·,·
CCOC(=O)C1=NOC(C(=O)NCc2ccccc2)(C(=O)c2ccc(OC)cc2)C1 (configuration not stated),–,–,·,·,·,·,·,·
